Measured values taken from ChEMBL document CHEMBL4689842, “EUbOPEN Chemogenomics Library wave 1” (2021).

System: HEK-293T
Experiment: Multiplex assay against HEK293T;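 as to Population Tubulin-Different-Phenotype (%): share of the cells with healthy nuclei that show this phenotype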
Assay type: toxicity, cell-based
Conditions: human
Procedure, shortened: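 Live cells were stained at seeding with Hoechst33342, BioTracker Green Microtubule Cytoskeleton Dye, MitoTracker Red and Annexin V Alexa Fluor 680, then imaged on a CQ1 microscope at 37°C and 5% CO2 after compound addition. CellPathfinder machine-learning gating split cells into Hoechst high-intensity objects or normal cells. Normal cells were split into healthy, pyknosed or fragmented nuclei, and pyknosed cells into mitotic or apoptotic. Tubulin, mitochondrial-mass and membrane-permeability phenotypes are per cents of healthy-nucleus cells.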

[1] = 12 h, 1 µM, compound concentration 1 uM, replicate 1
[2] = 12 h, 1 µM, compound concentration 1 uM, replicate 2
[3] = 12 h, 10 µM, compound concentration 10 uM, replicate 1
[4] = 12 h, 10 µM, compound concentration 10 uM, replicate 2
[5] = 24 h, 1 µM, compound concentration 1 uM, replicate 1
[6] = 24 h, 1 µM, compound concentration 1 uM, replicate 2
[7] = 24 h, 10 µM, compound concentration 10 uM, replicate 1
[8] = 24 h, 10 µM, compound concentration 10 uM, replicate 2
[9] = 48 h, 1 µM, compound concentration 1 uM, replicate 1
[10] = 48 h, 1 µM, compound concentration 1 uM, replicate 2
[11] = 48 h, 10 µM, compound concentration 10 uM, replicate 1
[12] = 48 h, 10 µM, compound concentration 10 uM, replicate 2

CN(c1cc(C(F)(F)F)nc(OCCC(=O)O)n1)c1cccc2c1CCC2
Population Apoptotic (%) [1]: 44% | Population Fragmented Nuclei (%) [1]: 21% | Population Healthy Nuclei (%) [1]: 34% | Population Hoechst High Intensity Objects (%) [1]: 14% | Population Membrane Permeable-Phenotype (%) [1]: 3% | Population Mitochondria Different-Phenotype (%) [1]: 67% | Population Mitotic Cells (%) [1]: 55% | Population Normal (%) [1]: 85% | Population Pyknosed Nuclei (%) [1]: 44% | Population Tubulin-Different-Phenotype (%) [1]: 29% | Total Cell Count [1]: 189 | Population Apoptotic (%) [2]: 12% | Population Fragmented Nuclei (%) [2]: 4% | Population Healthy Nuclei (%) [2]: 49% | Population Hoechst High Intensity Objects (%) [2]: 4% | Population Membrane Permeable-Phenotype (%) [2]: 8% | Population Mitochondria Different-Phenotype (%) [2]: 15% | Population Mitotic Cells (%) [2]: 87% | Population Normal (%) [2]: 95% | Population Pyknosed Nuclei (%) [2]: 46% | Population Tubulin-Different-Phenotype (%) [2]: 14% | Total Cell Count [2]: 193 | Population Apoptotic (%) [3]: 37% | Population Healthy Nuclei (%) [3]: 49% | Population Hoechst High Intensity Objects (%) [3]: 16% | Population Membrane Permeable-Phenotype (%) [3]: 1% | Population Mitochondria Different-Phenotype (%) [3]: 69% | Population Mitotic Cells (%) [3]: 62% | Population Normal (%) [3]: 83% | Population Pyknosed Nuclei (%) [3]: 41% | Population Tubulin-Different-Phenotype (%) [3]: 28% | Total Cell Count [3]: 223 | Population Apoptotic (%) [4]: 8% | Population Fragmented Nuclei (%) [4]: 8% | Population Healthy Nuclei (%) [4]: 42% | Population Hoechst High Intensity Objects (%) [4]: 2% | Population Membrane Permeable-Phenotype (%) [4]: 6% | Population Mitochondria Different-Phenotype (%) [4]: 14% | Population Mitotic Cells (%) [4]: 91% | Population Normal (%) [4]: 97% | Population Pyknosed Nuclei (%) [4]: 49% | Population Tubulin-Different-Phenotype (%) [4]: 9% | Total Cell Count [4]: 233 | Population Apoptotic (%) [5]: 34% | Population Fragmented Nuclei (%) [5]: 18% | Population Healthy Nuclei (%) [5]: 30% | Population Hoechst High Intensity Objects (%) [5]: 11% | Population Membrane Permeable-Phenotype (%) [5]: 1% | Population Mitochondria Different-Phenotype (%) [5]: 53% | Population Mitotic Cells (%) [5]: 65% | Population Normal (%) [5]: 88% | Population Pyknosed Nuclei (%) [5]: 51% | Population Tubulin-Different-Phenotype (%) [5]: 32% | Total Cell Count [5]: 193 | Population Apoptotic (%) [6]: 21% | Population Fragmented Nuclei (%) [6]: 8% | Population Healthy Nuclei (%) [6]: 65% | Population Hoechst High Intensity Objects (%) [6]: 4% | Population Membrane Permeable-Phenotype (%) [6]: 10% | Population Mitochondria Different-Phenotype (%) [6]: 13% | Population Mitotic Cells (%) [6]: 78% | Population Normal (%) [6]: 95% | Population Pyknosed Nuclei (%) [6]: 25% | Population Tubulin-Different-Phenotype (%) [6]: 28% | Total Cell Count [6]: 250 | Population Apoptotic (%) [7]: 33% | Population Fragmented Nuclei (%) [7]: 12% | Population Healthy Nuclei (%) [7]: 50% | Population Hoechst High Intensity Objects (%) [7]: 11% | Population Membrane Permeable-Phenotype (%) [7]: 4% | Population Mitochondria Different-Phenotype (%) [7]: 37% | Population Mitotic Cells (%) [7]: 66% | Population Normal (%) [7]: 88% | Population Pyknosed Nuclei (%) [7]: 37% | Population Tubulin-Different-Phenotype (%) [7]: 22% | Total Cell Count [7]: 256 | Population Apoptotic (%) [8]: 9% | Population Fragmented Nuclei (%) [8]: 2% | Population Healthy Nuclei (%) [8]: 68% | Population Hoechst High Intensity Objects (%) [8]: 3% | Population Membrane Permeable-Phenotype (%) [8]: 3% | Population Mitochondria Different-Phenotype (%) [8]: 11% | Population Mitotic Cells (%) [8]: 90% | Population Normal (%) [8]: 96% | Population Pyknosed Nuclei (%) [8]: 29% | Population Tubulin-Different-Phenotype (%) [8]: 19% | Total Cell Count [8]: 291 | Population Apoptotic (%) [9]: 45% | Population Fragmented Nuclei (%) [9]: 21% | Population Healthy Nuclei (%) [9]: 36% | Population Hoechst High Intensity Objects (%) [9]: 16% | Population Membrane Permeable-Phenotype (%) [9]: 1% | Population Mitochondria Different-Phenotype (%) [9]: 22% | Population Mitotic Cells (%) [9]: 54% | Population Normal (%) [9]: 83% | Population Pyknosed Nuclei (%) [9]: 41% | Population Tubulin-Different-Phenotype (%) [9]: 24% | Total Cell Count [9]: 228 | Population Apoptotic (%) [10]: 7% | Population Fragmented Nuclei (%) [10]: 7% | Population Healthy Nuclei (%) [10]: 84% | Population Hoechst High Intensity Objects (%) [10]: 3% | Population Membrane Permeable-Phenotype (%) [10]: 10% | Population Mitochondria Different-Phenotype (%) [10]: 4% | Population Mitotic Cells (%) [10]: 92% | Population Normal (%) [10]: 96% | Population Pyknosed Nuclei (%) [10]: 8% | Population Tubulin-Different-Phenotype (%) [10]: 21% | Total Cell Count [10]: 472 | Population Apoptotic (%) [11]: 36% | Population Fragmented Nuclei (%) [11]: 15% | Population Healthy Nuclei (%) [11]: 56% | Population Hoechst High Intensity Objects (%) [11]: 6% | Population Membrane Permeable-Phenotype (%) [11]: 1% | Population Mitochondria Different-Phenotype (%) [11]: 14% | Population Mitotic Cells (%) [11]: 63% | Population Normal (%) [11]: 93% | Population Pyknosed Nuclei (%) [11]: 27% | Population Tubulin-Different-Phenotype (%) [11]: 11% | Total Cell Count [11]: 351 | Population Apoptotic (%) [12]: 10% | Population Fragmented Nuclei (%) [12]: 5% | Population Healthy Nuclei (%) [12]: 83% | Population Hoechst High Intensity Objects (%) [12]: 2% | Population Membrane Permeable-Phenotype (%) [12]: 4% | Population Mitochondria Different-Phenotype (%) [12]: 3% | Population Mitotic Cells (%) [12]: 89% | Population Normal (%) [12]: 97% | Population Pyknosed Nuclei (%) [12]: 11% | Population Tubulin-Different-Phenotype (%) [12]: 12% | Total Cell Count [12]: 593

Cl.Cn1c2c(c3ccc(Cl)c(Cl)c31)C(C#N)C1(CCNCC1)NC2=O (stereo not drawn)
Population Apoptotic (%) [1]: 17% | Population Fragmented Nuclei (%) [1]: 13% | Population Healthy Nuclei (%) [1]: 66% | Population Hoechst High Intensity Objects (%) [1]: 10% | Population Membrane Permeable-Phenotype (%) [1]: 8% | Population Mitochondria Different-Phenotype (%) [1]: 6% | Population Mitotic Cells (%) [1]: 82% | Population Normal (%) [1]: 89% | Population Pyknosed Nuclei (%) [1]: 19% | Population Tubulin-Different-Phenotype (%) [1]: 10% | Total Cell Count [1]: 650 | Population Apoptotic (%) [2]: 2% | Population Fragmented Nuclei (%) [2]: 6% | Population Healthy Nuclei (%) [2]: 87% | Population Hoechst High Intensity Objects (%) [2]: 3% | Population Membrane Permeable-Phenotype (%) [2]: 3% | Population Mitochondria Different-Phenotype (%) [2]: 7% | Population Mitotic Cells (%) [2]: 97% | Population Normal (%) [2]: 96% | Population Pyknosed Nuclei (%) [2]: 5% | Total Cell Count [2]: 1592 | Population Apoptotic (%) [3]: 24% | Population Fragmented Nuclei (%) [3]: 16% | Population Healthy Nuclei (%) [3]: 30% | Population Hoechst High Intensity Objects (%) [3]: 20% | Population Membrane Permeable-Phenotype (%) [3]: 23% | Population Mitochondria Different-Phenotype (%) [3]: 14% | Population Mitotic Cells (%) [3]: 75% | Population Normal (%) [3]: 79% | Population Pyknosed Nuclei (%) [3]: 52% | Population Tubulin-Different-Phenotype (%) [3]: 76% | Total Cell Count [3]: 698 | Population Apoptotic (%) [4]: 17% | Population Fragmented Nuclei (%) [4]: 3% | Population Healthy Nuclei (%) [4]: 74% | Population Hoechst High Intensity Objects (%) [4]: 4% | Population Membrane Permeable-Phenotype (%) [4]: 24% | Population Mitochondria Different-Phenotype (%) [4]: 25% | Population Mitotic Cells (%) [4]: 82% | Population Normal (%) [4]: 95% | Population Pyknosed Nuclei (%) [4]: 22% | Population Tubulin-Different-Phenotype (%) [4]: 95% | Total Cell Count [4]: 983 | Population Apoptotic (%) [5]: 16% | Population Fragmented Nuclei (%) [5]: 11% | Population Healthy Nuclei (%) [5]: 77% | Population Hoechst High Intensity Objects (%) [5]: 7% | Population Membrane Permeable-Phenotype (%) [5]: 17% | Population Mitochondria Different-Phenotype (%) [5]: 5% | Population Mitotic Cells (%) [5]: 83% | Population Normal (%) [5]: 92% | Population Pyknosed Nuclei (%) [5]: 10% | Population Tubulin-Different-Phenotype (%) [5]: 17% | Total Cell Count [5]: 747 | Population Apoptotic (%) [6]: 5% | Population Fragmented Nuclei (%) [6]: 24% | Population Healthy Nuclei (%) [6]: 72% | Population Hoechst High Intensity Objects (%) [6]: 3% | Population Membrane Permeable-Phenotype (%) [6]: 7% | Population Mitochondria Different-Phenotype (%) [6]: 1% | Population Mitotic Cells (%) [6]: 94% | Population Normal (%) [6]: 96% | Population Pyknosed Nuclei (%) [6]: 2% | Population Tubulin-Different-Phenotype (%) [6]: 11% | Total Cell Count [6]: 2758 | Population Apoptotic (%) [7]: 25% | Population Fragmented Nuclei (%) [7]: 19% | Population Healthy Nuclei (%) [7]: 32% | Population Hoechst High Intensity Objects (%) [7]: 19% | Population Membrane Permeable-Phenotype (%) [7]: 16% | Population Mitochondria Different-Phenotype (%) [7]: 22% | Population Mitotic Cells (%) [7]: 74% | Population Normal (%) [7]: 80% | Population Pyknosed Nuclei (%) [7]: 47% | Population Tubulin-Different-Phenotype (%) [7]: 86% | Total Cell Count [7]: 669 | Population Apoptotic (%) [8]: 12% | Population Fragmented Nuclei (%) [8]: 5% | Population Healthy Nuclei (%) [8]: 81% | Population Hoechst High Intensity Objects (%) [8]: 9% | Population Membrane Permeable-Phenotype (%) [8]: 13% | Population Mitochondria Different-Phenotype (%) [8]: 25% | Population Mitotic Cells (%) [8]: 87% | Population Normal (%) [8]: 91% | Population Pyknosed Nuclei (%) [8]: 13% | Population Tubulin-Different-Phenotype (%) [8]: 94% | Total Cell Count [8]: 1033
